In the library only some 2.5% were active in any assay of this set; here they are far more common.
PglD inh: blocks C. jejuni PglD acetyltransferase activity; AID 602405; purified PglD enzyme, DTNB colorimetric CoA detection; 360,000 tested, 0.098% active; inhibition, % at 12.5 µM; in the data active = inhibition above about 16%, passing the limit was not always enough; inconclusive = no clear call, values can overlap the other calls
ERAP1 inh: ERAP1 (human) enzyme inhibition. inhibition, % at 10.7 µM. 340,000 tested, 0.15% active. AID 652197. recombinant ERAP1, Leu-AMC fluorescence, 60 min. Q9NZ08;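 active = mean replicate inhibition of at least 30%, or all replicates individually reaching that 30% level; inactive = mean below 30% and not every replicate reaching it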
Target sequence (Q9NZ08 whole entry, looked up): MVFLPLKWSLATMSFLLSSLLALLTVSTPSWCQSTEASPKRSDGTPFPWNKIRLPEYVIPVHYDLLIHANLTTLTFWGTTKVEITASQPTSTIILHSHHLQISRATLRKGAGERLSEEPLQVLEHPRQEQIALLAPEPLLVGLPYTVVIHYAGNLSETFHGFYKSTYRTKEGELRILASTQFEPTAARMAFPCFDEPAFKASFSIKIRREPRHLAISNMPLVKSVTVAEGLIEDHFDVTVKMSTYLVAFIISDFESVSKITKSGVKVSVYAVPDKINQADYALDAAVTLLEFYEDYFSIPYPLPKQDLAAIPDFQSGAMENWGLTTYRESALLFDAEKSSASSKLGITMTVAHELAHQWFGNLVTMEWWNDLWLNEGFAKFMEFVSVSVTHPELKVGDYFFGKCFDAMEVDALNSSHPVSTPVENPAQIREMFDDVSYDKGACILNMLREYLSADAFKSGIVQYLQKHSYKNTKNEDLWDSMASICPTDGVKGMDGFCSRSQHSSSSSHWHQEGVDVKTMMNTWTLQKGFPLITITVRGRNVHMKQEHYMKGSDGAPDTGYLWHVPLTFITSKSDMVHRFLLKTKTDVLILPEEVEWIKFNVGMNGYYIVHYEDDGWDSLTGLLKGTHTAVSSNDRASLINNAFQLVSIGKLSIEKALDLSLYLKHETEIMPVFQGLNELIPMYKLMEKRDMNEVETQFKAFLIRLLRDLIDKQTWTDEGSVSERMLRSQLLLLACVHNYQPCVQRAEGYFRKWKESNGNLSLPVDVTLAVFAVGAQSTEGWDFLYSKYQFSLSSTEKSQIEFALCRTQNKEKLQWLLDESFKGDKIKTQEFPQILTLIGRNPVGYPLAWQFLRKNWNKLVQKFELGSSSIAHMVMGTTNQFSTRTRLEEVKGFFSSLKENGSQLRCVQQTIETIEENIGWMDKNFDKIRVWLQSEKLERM
SIRT5 block: blocks human SIRT5 desuccinylation of peptide; Q9NXA8; Purified SirT5, succinyl-peptide AMC, trypsin-coupled fluorescence; inhibition, % at 15 µM; 330,000 tested, 1.1% active; in the data active = inhibition above about 15%; inconclusive = no clear call, values can overlap the other calls
DENV2 CPE: protects cells from dengue virus 2 cytopathic effect; DENV2-infected cells, cytopathic effect rescue, plate reader; CPE inhibition, % at 9.99 µM; 350,000 tested, 1.7% active; in the data active = CPE inhibition above about 20%, passing the limit was not always enough; inconclusive = no clear call, values can overlap the other calls; tested in BHK-21 cells
E-sel inducer: E-selectin induction on HUVECs. activation, % at 7.58 µM. P16581. 260,000 tested, 0.37% active. HUVEC E-selectin immunofluorescence imaging; normalized: neutral wells 0, TNF-alpha wells 100. AID 686992;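 active = mean E-selectin-positive cell signal at least 10% of the positive control, reached in at least 60% of replicates, without over 20% cell loss; inconclusive = no rule given, readout overlaps actives, possibly toxicity-flagged; inactive = the rest, including those meeting only one limit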
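Assay system: HUVEC, human umbilical vein endothelial cells / Amount: 3,000 HUVEC/well / Controls: TNF-alpha positive control, DMSO neutral control / Compound dosing: single concentration / Medium: EGM-2 over gelatin coat / Evaluation: percent E-selectin-positive cells / Signal: immunofluorescence imaging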
Each line names hits and unclear results; the compound was inactive in the other large screens; ! = not confirmed by another sample.

COc1ccccc1-c1ccccc1[C@@H]1[C@@H](C#N)N(C(=O)C2CCC2)[C@@H]1CO	DENV2 CPE 44 (no result: PglD inh)
O=C(NCC(=O)N1CCCC1)c1ccccc1F	none
O=C(CCc1ccc(O)c(O)c1)N/N=C/c1cc2c(cc1[N+](=O)[O-])OCO2	DENV2 CPE inconclusive
Cc1noc(C)c1NC(=O)N[C@@H]1CC[C@@H](CCNC(=O)C2CCCC2)O[C@H]1CO	DENV2 CPE 25
C[C@@H]1CN([C@H](C)CO)C(=O)c2cccc(NC(=O)CCCCCC(=O)Nc3ccccc3N)c2O[C@@H]1CN(C)Cc1ccc(-c2ccccc2)cc1	DENV2 CPE 36 (no result: PglD inh)
CCC(=O)Nc1ccc2c(c1)OC[C@H](C)N(C(C)=O)C[C@H](C)[C@@H](OC)CN(C)C2=O	none
CN(CC(=O)Nc1cccc(F)c1)C(=O)CSc1nc2ccccc2s1	DENV2 CPE 61 (no result: PglD inh)
CC(C)CCNC(=O)c1cn(C)c2ccc(S(=O)(=O)N3CCCC3)cc2c1=O	E-sel inducer 37
Cc1ccccc1-c1ccc([C@@H]2[C@H](CO)N3CCCCN(C(=O)Nc4cccc(F)c4)C[C@@H]23)cc1	DENV2 CPE 37.7
C[C@H](CO)N1C[C@H](C)[C@H](CN(C)C(=O)C2CCCCC2)OCCCC[C@H](C)Oc2ccc(NS(=O)(=O)c3ccc(F)cc3)cc2C1=O	none
Cc1ccc(NC(=O)CN2C(=O)S/C(=C\c3cc(C)n(-c4ccc(C(=O)O)cc4)c3C)C2=O)cc1	none
C[C@@H]1CN([C@@H](C)CO)C(=O)c2cccc(NS(C)(=O)=O)c2O[C@H]1CN(C)C(=O)Nc1ccc(C(F)(F)F)cc1	DENV2 CPE 79.0 (no result: E-sel inducer)
C[C@H]1CN([C@@H](C)CO)C(=O)c2cc(C#CCN(C)C)cnc2O[C@H]1CN(C)C(=O)c1cccc(F)c1	DENV2 CPE 34
CC(O)CNc1nc2c(c(=O)n(Cc3cccc(Cl)c3)c(=O)n2C)n1C (stereo not drawn)	none
O=[N+]([O-])c1cccc(S(=O)(=O)Nc2nc3ccccc3nc2Nc2cccc(S(=O)(=O)N3CCCCC3)c2)c1	SIRT5 block 25 (no result: PglD inh)
CN(C)C(=O)c1cccc(-c2ccc([C@H]3[C@@H](CO)N4C(=O)CN(C(=O)C5CCCCC5)C[C@@H]34)cc2)c1	none (no result: PglD inh)
CCN1C(=O)N[C@@H](c2cccc(C(F)(F)F)c2)C(C(=O)OC)=C1C	none (no result: ERAP1 inh, SIRT5 block)
O=C(NCCN1CCOCC1)c1ccc2c(c1)N(Cc1ccc(F)cc1)C(=O)CS2	DENV2 CPE 63.6 (no result: PglD inh)
COc1ccc(CNC(=O)Nc2ccc3c(c2)c(=O)n(C)n3Cc2cc(C)cc(C)c2)cc1	DENV2 CPE 32 (no result: SIRT5 block)
O=C(N[C@H]1C=C[C@@H](CC(=O)N2CCN(c3ccccc3)CC2)O[C@H]1CO)c1ccccc1	DENV2 CPE 70.9
C[C@H](CO)N1C[C@H](C)[C@H](CN(C)S(=O)(=O)c2ccccc2)OCc2cnnn2CCCC1=O	DENV2 CPE 28!
COc1ccc(OC)c(/C=C/C(=O)OCC(=O)N2CCCCC2)c1	none (no result: SIRT5 block)
CC(C)CCn1c(=O)c2sccc2n2c(CCCC(=O)N3CCN(c4ccccn4)CC3)nnc12	none (no result: E-sel inducer)
O=[N+]([O-])c1cccc(-c2ccc(/C=N/NC(=S)Nc3ccccc3)o2)c1	none (no result: ERAP1 inh, SIRT5 block, DENV2 CPE, E-sel inducer)
C/C=C/c1ccc2c(c1)O[C@@H](CN(C)C(=O)Nc1ccccc1)[C@H](C)CN([C@@H](C)CO)S2(=O)=O	none
Cc1ccc(S(=O)(=O)N2CCOCC2)cc1NC(=O)CN(C)CC(=O)Nc1cccc(F)c1	DENV2 CPE 83 (no result: SIRT5 block)
O=C(CSc1nc2ccsc2c(=O)n1CC1CCC(C(=O)O)CC1)c1ccc(Cl)cc1 (stereo not drawn)	SIRT5 block 16 (no result: PglD inh, E-sel inducer)
CCC(=O)N1CC2(CN(Cc3nccs3)C2)c2c(n(C)c3cc(OC)ccc23)[C@H]1CO	none (no result: PglD inh)
COc1cccc(CSc2nc3cc4c(cc3cc2C)OCCO4)c1	none (no result: SIRT5 block, E-sel inducer)
CC(=O)c1cccc(NC(=S)N2CCN(S(=O)(=O)c3ccc(F)cc3)CC2)c1	DENV2 CPE inconclusive
COC(=O)c1cccnc1-n1c(=O)c2cccnc2n(Cc2cccc([N+](=O)[O-])c2)c1=O	none (no result: PglD inh, ERAP1 inh)
CCOC(=O)Cc1csc(NC(=O)c2cc(C)cc(C)c2)n1	SIRT5 block 15.9 (no result: E-sel inducer)
CN1c2ccc(-c3ccc(C#N)cc3)cc2[C@@H]2[C@@H](CCN2C(=O)NC2CCCCC2)[C@@H]1CO	none (no result: PglD inh)
Cc1noc(C)c1NC(=O)N(C)C[C@H]1Oc2ccc(NS(=O)(=O)c3c(C)noc3C)cc2C(=O)N([C@H](C)CO)C[C@@H]1C	DENV2 CPE 30.5!, E-sel inducer 30.9!
C[C@@H]1CCCCO[C@@H](CN(C)C(=O)Nc2ccc3c(c2)OCO3)[C@H](C)CN([C@@H](C)CO)C(=O)c2cc(NC(=O)Nc3ccc(F)cc3)ccc2O1	none
